Screening results: PubChem, Johns Hopkins Ion Channel Center
Sampled rows, rich in hits. Any-hit rate of the full collection: about 3.5%.
RGS4 pot = RGS4 potentiators or activators, primary screen, cell-based, HEK293 M3R inducible RGS4, calcium flux | carbachol calcium flux Fluo4; active compounds read low | B-score at 10 µM | 310,000 tested, 0.92% active;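 active means B-score of the integrated calcium signal more than 4 SD below the library mean, with starting fluorescence not abnormally high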;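 further: negative B-score means reduced calcium response which marks RGS4 activation or potentiation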
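Assay system: HEK293 FlpIn-TREx cells, stable M3R, doxycycline-inducible RGS4 / Probe or stimulus: carbachol, ECmax concentration / Times: overnight RGS4 induction, 30 min dye load 37 °C, 20 min compound RT / Signal: kinetic calcium fluorescence imaging with Fluo4-AM dye, 2 µM / Measure: Agonist-evoked peak-minus-minimum fluorescence over baseline, integrated ratio, B score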
RGS4 block = RGS4 inhibitors, primary screen, cell-based, HEK293 M3R inducible RGS4, calcium flux; B-score at 10 µM; 310,000 tested, 0.45% active; Fluo-4 calcium flux; active compounds read high; triggered by carbachol at its EC20;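 active means B-score, a plate-corrected calcium signal, over three deviations above library mean, with baseline fluorescence within five deviations of library mean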;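 further: RGS4 expression induced by doxycycline in cells with stable M3 receptor; B-score is computed from the integrated fluorescence ratio over baseline after carbachol; higher B-score means a larger calcium signal and so more RGS4 inhibition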
Target sequence (P49798 whole entry, looked up): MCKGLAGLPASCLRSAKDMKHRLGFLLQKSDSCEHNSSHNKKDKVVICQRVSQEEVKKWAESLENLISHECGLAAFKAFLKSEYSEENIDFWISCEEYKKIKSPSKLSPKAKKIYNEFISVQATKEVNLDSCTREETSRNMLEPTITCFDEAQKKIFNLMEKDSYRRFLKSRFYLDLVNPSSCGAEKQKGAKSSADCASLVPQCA
MrgX1 allo act = positive allosteric modulators of MrgX1, primary screen, HEK293 cells, Fluo-4 calcium flux. Mas-related G-protein coupled receptor member X1 (Homo sapiens), Q96LB2. FDSS; active compounds read high. B-score at 10 µM. 310,000 tested, 0.63% active. AID 588675, 2011;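 active means plate-corrected calcium response at least 3 library SD above typical, normal starting fluorescence, not activating the receptor alone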;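 further: compound read alongside a low EC10 to EC30 dose of BAM8-22 agonist; peak minus trough fluorescence over baseline measured at the second addition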
Target sequence (Q96LB2 whole entry, looked up): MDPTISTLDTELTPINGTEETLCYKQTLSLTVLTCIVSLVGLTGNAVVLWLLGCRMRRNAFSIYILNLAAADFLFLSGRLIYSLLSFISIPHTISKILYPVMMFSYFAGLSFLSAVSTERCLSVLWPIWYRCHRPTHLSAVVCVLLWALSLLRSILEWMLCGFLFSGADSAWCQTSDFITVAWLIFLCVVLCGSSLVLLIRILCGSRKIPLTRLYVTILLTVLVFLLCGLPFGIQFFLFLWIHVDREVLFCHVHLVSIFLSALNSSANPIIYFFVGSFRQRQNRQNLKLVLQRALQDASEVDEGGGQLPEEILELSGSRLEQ
MrgX1 ag = agonists of human MrgX1 receptor, primary screen, HEK293 cells, Fluo-4 calcium flux | Mas-related G-protein coupled receptor member X1 (Homo sapiens), Q96LB2 | Fluo-4 calcium fluorescence, agonist mode; active compounds read high | B-score at 10 µM | 310,000 tested, 0.44% active | AID 588627, 2011;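 active means calcium response B-score plate-corrected fluorescence ratio at least 3 library SD, with starting fluorescence B-score inside 5 SD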
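times = overnight plating, then 30 min 37 °C plus 30 min room-temperature dye loading | assay system = stable human MrgX1 HEK293 cell line | input = fifteen thousand cells per well | signal = kinetic calcium dye fluorescence, Fluo-4 NW | dosing = compound delivered in addition one of three | read-out = B-scored fluorescence response ratio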
MrgX1 antag = antagonists of human MrgX1 receptor, primary screen, HEK293 cells, Fluo-4 calcium flux; AID 588676, 2011; Mas-related G-protein coupled receptor member X1 (Homo sapiens), Q96LB2; B-score at 10 µM; 310,000 tested, 1.3% active; BAM8-22 antagonism; active compounds read low;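 active means calcium-response B-score plate-corrected more than 3 library SD below zero, starting fluorescence within 5 deviations, no agonist response on first addition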;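 further: peak minus trough fluorescence over baseline after final BAM8-22 challenge near maximal dose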
RGS4 inh valid = enhanced carbachol calcium response, M3R/RGS4 cells, RGS4 inhibitor project, cell-based, validation screen, HEK293 M3R/RGS4, calcium flux; 1,700 tested, 65% active; shares compounds with RGS4 block; carbachol calcium Fluo-4 fluorescence; carbachol added at its EC20; 0 = buffer wells, 100 = carbachol control; AID 492999, 2010; calcium response, % at 10 µM;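 active means duplicate-averaged calcium response above the buffer-only control mean plus 5 SD of those controls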;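 further: integrated fluorescence ratio F max minus min over baseline F0; higher response in RGS4-induced cells means RGS4 inhibition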
M3R Ca ctr = carbachol calcium response in non-induced M3R cells, confirmation, counter-screen for RGS4 inhibitor project, cell-based, HEK293 M3R; 1,900 tested, 20% active; carbachol calcium Fluo-4; submaximal (EC20) carbachol stimulus; buffer wells 0%, carbachol control wells 100%; activity (percent), % at 10 µM; shares compounds with RGS4 block; call rule not given here;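 further: RGS4 induction absent so cells express M3R without RGS4; higher means more calcium signal and flags a non-specific hit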
RGS4 inh ctr2 = second counter-screen for RGS4 inhibitors: non-induced cells without carbachol; shares compounds with RGS4 block; HEK293 M3R/RGS4 non-induced, Fluo-4 calcium, no carbachol; normalised: buffer wells 0%, carbachol wells 100%; calcium response (agonist-mode artifact), % at 10 µM; 1,900 tested, 22% active;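 active means duplicate-averaged calcium rise in uninduced cells above buffer wells' mean plus 5 SD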
A number is an active result.

`CCC(=O)NC(c1ccccc1)c1c(OC(C)=O)ccc2ccccc12` (configuration not stated) gave RGS4 pot inactive, RGS4 block inactive, MrgX1 allo act inactive, MrgX1 ag inactive, MrgX1 antag inactive, M3R Ca ctr 45% and RGS4 inh ctr2 7.0%.
`COC(=O)/C(=C/c1ccco1)NC(=O)c1ccco1` gave RGS4 pot inactive, RGS4 block inactive, MrgX1 allo act inactive, MrgX1 ag inactive and MrgX1 antag inactive.
Screening Nc1n[nH]c(C2CC2)c1N=Nc1ccc(Cl)cc1 returned RGS4 pot inactive, RGS4 block 7, MrgX1 allo act inactive, MrgX1 ag inactive, MrgX1 antag inactive, RGS4 inh valid 6.5%, M3R Ca ctr inactive and RGS4 inh ctr2 inactive.
For O=C(CN(C(=O)c1csnn1)c1cccc2c1CCCC2)NCc1ccccc1 the results were RGS4 pot inactive, RGS4 block inactive, MrgX1 allo act inactive, MrgX1 ag inactive and MrgX1 antag inactive.
`O=C(Nc1ccc2[nH]ccc2c1)c1ccc(F)cc1` gave RGS4 pot inactive, RGS4 block inactive, MrgX1 allo act inactive, MrgX1 ag inactive and MrgX1 antag inactive.
For CC1CCN(c2c(NCC3CCC(C(=O)NCCCc4ccccc4)CC3)c(=O)c2=O)CC1 (configuration not stated) the results were RGS4 pot inactive, RGS4 block 6.4, MrgX1 allo act inactive, MrgX1 ag inactive, MrgX1 antag inactive, RGS4 inh valid 6.0%, M3R Ca ctr inactive and RGS4 inh ctr2 inactive.
CN(C)C(=O)COc1ccc(C(=O)/C=C/c2cccnc2)cc1 was read as RGS4 pot inactive, RGS4 block 5.6, MrgX1 allo act 6.9, MrgX1 ag inactive, MrgX1 antag inactive, RGS4 inh valid 17%, M3R Ca ctr inactive and RGS4 inh ctr2 inactive.
`O=C(Nc1ccncc1)Nc1ccncc1` gave RGS4 pot inactive, RGS4 block inactive, MrgX1 allo act inactive, MrgX1 ag inactive and MrgX1 antag inactive.
For Cc1cccc(Nc2nc(N3CCCCC3)nc(N3CCCCC3)n2)c1 the results were RGS4 pot inactive, RGS4 block 9.7, MrgX1 allo act inactive, MrgX1 ag inactive, MrgX1 antag inactive, RGS4 inh valid 48%, M3R Ca ctr 55% and RGS4 inh ctr2 inactive.
Screening O=C(/C=C/c1cccnc1)c1ccc([N+](=O)[O-])cc1 returned RGS4 pot inactive, RGS4 block 6, MrgX1 allo act inactive, MrgX1 ag inactive, MrgX1 antag inactive, RGS4 inh valid 43%, M3R Ca ctr 54% and RGS4 inh ctr2 inactive.
Screening Cc1oc(-c2ccccc2Cl)nc1CS(=O)(=O)CC(=O)NC1CCCC1 returned RGS4 pot inactive, RGS4 block inactive, MrgX1 allo act inactive, MrgX1 ag inactive and MrgX1 antag inactive.
For O=S(=O)(Nc1nnc(C(F)(F)F)s1)c1ccc(Cl)cc1 the results were RGS4 pot inactive, RGS4 block inactive, MrgX1 allo act inactive, MrgX1 ag inactive and MrgX1 antag inactive.
Screening Cn1cnnc1SCCC(=O)Nc1ccccc1 returned RGS4 pot inactive, RGS4 block inactive, MrgX1 allo act inactive, MrgX1 ag inactive and MrgX1 antag inactive.
CCN(C(=O)Cc1c(C(=O)O)n(C)c2ccccc12)c1cccc(C)c1 was read as RGS4 pot inactive, RGS4 block inactive, MrgX1 allo act inactive, MrgX1 ag inactive, MrgX1 antag inactive, RGS4 inh valid inactive, M3R Ca ctr inactive and RGS4 inh ctr2 inactive.
For N#C/C(=C\c1ccccc1OCc1ccc(C(=O)O)cc1)C(=O)Nc1ccc(O)cc1 the results were RGS4 pot inactive, RGS4 block 6.91, MrgX1 allo act inactive, MrgX1 ag inactive, MrgX1 antag inactive, RGS4 inh valid 13.5%, M3R Ca ctr inactive and RGS4 inh ctr2 inactive.
`CC(C)OP(=O)(OC(C)C)/C(C=O)=N\Nc1ccc([N+](=O)[O-])cc1` gave RGS4 pot inactive, RGS4 block 6.6, MrgX1 allo act inactive, MrgX1 ag inactive, MrgX1 antag inactive, RGS4 inh valid 13%, M3R Ca ctr inactive and RGS4 inh ctr2 inactive.
O=C(CC1C(=O)NCCN1C(=O)Nc1ccc(F)cc1)Nc1ccc(F)cc1 (configuration not stated) was read as RGS4 pot inactive, RGS4 block inactive, MrgX1 allo act inactive, MrgX1 ag inactive, MrgX1 antag inactive, M3R Ca ctr inactive and RGS4 inh ctr2 inactive.
Screening CN(C)C1(CNC(=O)Nc2ccccc2)CCCCC1 returned RGS4 pot inactive, RGS4 block 4.7, MrgX1 allo act inactive, MrgX1 ag inactive, MrgX1 antag inactive, RGS4 inh valid inactive, M3R Ca ctr inactive and RGS4 inh ctr2 inactive.
O=C(Cc1ccccc1Cl)Nc1nc2ccccc2[nH]1 was read as RGS4 pot inactive, RGS4 block inactive, MrgX1 allo act inactive, MrgX1 ag inactive and MrgX1 antag inactive.
For CC(=O)N1CCc2cc(S(=O)(=O)NC(C)c3ccccc3)ccc21 (configuration not stated) the results were RGS4 pot inactive, RGS4 block inactive, MrgX1 allo act inactive, MrgX1 ag inactive, MrgX1 antag inactive, RGS4 inh valid inactive, M3R Ca ctr inactive and RGS4 inh ctr2 inactive.
Screening O=C1c2cccc3c([N+](=O)[O-])c(O)cc(c23)C(=O)N1Nc1ccccc1 returned RGS4 pot inactive, RGS4 block 6.3, MrgX1 allo act inactive, MrgX1 ag inactive, MrgX1 antag inactive, RGS4 inh valid 11.5%, M3R Ca ctr inactive and RGS4 inh ctr2 inactive.
Screening Cc1cccc(-n2nc(C)c3c(C(=O)O)cc(-c4cccs4)nc32)c1 returned RGS4 pot inactive, RGS4 block 9.5, MrgX1 allo act inactive, MrgX1 ag inactive, MrgX1 antag inactive, RGS4 inh valid 19%, M3R Ca ctr 30% and RGS4 inh ctr2 inactive.
Cc1ccccc1CN1CCN(Cc2ccc3cccc(F)c3n2)CC1CCO (configuration not stated) was read as RGS4 pot inactive, RGS4 block inactive, MrgX1 allo act inactive, MrgX1 ag inactive and MrgX1 antag inactive.
